ChEMBL document CHEMBL1149384, “Identification of a novel spiropiperidine opioid receptor-like 1 antagonist class by a focused library approach featuring 3D-pharmacophore similarity” (J Med Chem, 2006)

How the values were obtained:
[1] = target: T1, Nociceptin receptor (Homo sapiens, UniProt P41146); assay: Displacement of [125I]Tyr-nociceptin from cloned human ORL1 expressed in CHO cells; assay type: cell-based
Outline: (§1)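 Radioligand displacement using membrane fractions of CHO cells stably expressing cloned human receptors. IC50 reported as mean of three independent determinations, each in duplicate.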

[2] = target: Delta-type opioid receptor (Homo sapiens, UniProt P41143); assay: Displacement of [3H]naltrindole from cloned human delta opioid receptor expressed in CHO cells; assay type: cell-based; outline: as §1
[3] = target: T1, Nociceptin receptor; assay: Antagonist activity on nociceptin-induced [35S]GTP-gamma-S binding to ORL1 expressed in CHO cells; assay type: functional, cell-based
Outline: (§2)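 [35S]GTPγS binding in membrane fractions from CHO cells stably expressing human ORL1. Antagonism: IC50 against nociceptin-stimulated binding. Agonism: EC50 relative to maximal binding produced by nociceptin. Means of three independent determinations, each in duplicate.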

[4] = target: T1, Nociceptin receptor; assay: Agonist activity on nociceptin-induced maximal [35S]GTP-gamma-S binding to ORL1 expressed in CHO cells; assay type: functional, cell-based; outline: as §2
[5] = target: Mu-type opioid receptor (Homo sapiens, UniProt P35372); assay: Displacement of [3H]diprenorphin from cloned human mu opioid receptor expressed in CHO cells; assay type: cell-based; outline: as §1
[6] = target: Kappa-type opioid receptor (Homo sapiens, UniProt P41145); assay: Displacement of [3H]U-69593 from cloned human kappa opioid receptor expressed in CHO cells; assay type: cell-based; outline: as §1
[7] = Distribution coefficient (LogD) between octanol and buffer; assay type: physicochemical
[8] = test system: Mus musculus; assay: Antagonist activity as % reversal against the reduction in locomotor activity produced by an ORL1 agonist in CD1 mice at 10 mg/kg, sc; assay type: functional; design: scale not given: the % may be the effect or the level left; conditions: route subcutaneous
Outline: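 Mice given test agent 10 mg/kg sc against an ORL1 agonist that reduces locomotor activity. Activity counted over 60 min. Value is % reversal of the agonist response, mean ± SEM, n = 7–8 per group.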

[9] = test system: Rattus norvegicus; assay: Brain level in rat after administration of 10 mg/kg, sc; assay type: ADME, organism-based; design: dose 10 mg/kg, route subcutaneous; conditions: in vivo
Outline: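 Rats dosed 10 mg/kg sc. Plasma and brain collected 1 h after dosing and drug concentration measured, n = 3 per group. Plasma in nM, brain in nmol/g brain.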

T1 sequence (P41146 whole entry): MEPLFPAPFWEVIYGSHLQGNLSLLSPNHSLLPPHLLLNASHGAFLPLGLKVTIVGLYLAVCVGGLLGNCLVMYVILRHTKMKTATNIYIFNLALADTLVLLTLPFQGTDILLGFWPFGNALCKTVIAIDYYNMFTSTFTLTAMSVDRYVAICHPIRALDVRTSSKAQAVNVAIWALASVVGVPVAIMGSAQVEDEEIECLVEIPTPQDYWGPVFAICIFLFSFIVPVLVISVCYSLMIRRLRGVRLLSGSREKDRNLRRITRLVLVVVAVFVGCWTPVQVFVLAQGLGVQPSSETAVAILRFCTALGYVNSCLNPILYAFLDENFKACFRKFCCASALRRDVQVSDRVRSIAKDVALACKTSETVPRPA
Mu-type opioid receptor, sequence (P35372 whole entry): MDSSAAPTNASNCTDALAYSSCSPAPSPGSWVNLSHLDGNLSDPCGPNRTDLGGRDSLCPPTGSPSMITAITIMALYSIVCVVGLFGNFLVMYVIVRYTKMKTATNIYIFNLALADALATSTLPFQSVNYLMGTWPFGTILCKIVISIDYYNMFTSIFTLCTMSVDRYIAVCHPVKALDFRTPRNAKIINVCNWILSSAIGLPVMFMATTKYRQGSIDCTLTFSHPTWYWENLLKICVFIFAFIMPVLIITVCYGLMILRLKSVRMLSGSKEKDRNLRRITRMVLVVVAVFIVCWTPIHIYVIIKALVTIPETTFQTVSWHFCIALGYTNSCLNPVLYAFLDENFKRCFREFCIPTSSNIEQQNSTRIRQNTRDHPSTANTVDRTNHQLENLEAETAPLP
Delta-type opioid receptor, sequence (P41143 whole entry): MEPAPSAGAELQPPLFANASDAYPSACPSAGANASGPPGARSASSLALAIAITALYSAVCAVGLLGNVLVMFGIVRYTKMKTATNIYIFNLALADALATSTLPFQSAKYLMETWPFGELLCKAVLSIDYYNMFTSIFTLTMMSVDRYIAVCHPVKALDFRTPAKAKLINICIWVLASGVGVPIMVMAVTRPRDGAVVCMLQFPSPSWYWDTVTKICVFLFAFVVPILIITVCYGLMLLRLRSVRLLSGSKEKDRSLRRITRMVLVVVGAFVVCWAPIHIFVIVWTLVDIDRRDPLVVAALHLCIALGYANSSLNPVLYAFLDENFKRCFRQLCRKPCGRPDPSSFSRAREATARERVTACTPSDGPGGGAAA
Kappa-type opioid receptor, sequence (P41145 whole entry): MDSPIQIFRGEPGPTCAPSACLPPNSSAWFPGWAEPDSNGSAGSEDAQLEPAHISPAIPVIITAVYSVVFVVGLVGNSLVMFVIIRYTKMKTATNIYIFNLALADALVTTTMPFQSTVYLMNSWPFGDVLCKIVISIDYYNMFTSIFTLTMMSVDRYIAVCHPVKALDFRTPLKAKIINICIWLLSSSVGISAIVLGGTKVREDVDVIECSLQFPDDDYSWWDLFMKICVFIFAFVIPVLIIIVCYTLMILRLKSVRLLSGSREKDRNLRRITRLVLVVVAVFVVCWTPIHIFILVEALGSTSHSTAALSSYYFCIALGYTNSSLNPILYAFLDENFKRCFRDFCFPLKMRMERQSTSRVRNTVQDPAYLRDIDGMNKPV

SMILES	IC50 [1]	other results
O=C(NCCCN1CCC2(CCc3ccccc32)CC1)c1ncccc1C(O)c1ccccc1 (configuration not stated)	> 1000 nM	–
O=C(NCCCN1CCC2(CCc3ccccc32)CC1)C1CCN(c2ncccn2)CC1	> 1000 nM	–
Cc1onc(-c2ccccc2)c1C(=O)NCCCN1CCC2(CCc3ccccc32)CC1	> 1000 nM	–
O=C(CCc1ccccc1)NCCCN1CCC2(CCc3ccccc32)CC1	730 nM	–
CC(C)(C)OC(=O)NC1(C(=O)NCCCN2CCC3(CCc4ccccc43)CC2)CCCCC1	> 1000 nM	–
O=C(CC1Cc2ccccc2C1)NCCCN1CCC2(CCc3ccccc32)CC1	> 1000 nM	–
O=C1N[C@@H](Cc2ccccc2)[C@@H](C(=O)NCCCN2CCC3(CCc4ccccc43)CC2)O1	30 nM	–
O=C(Cc1cccc(Oc2ccccc2)c1)NCCCN1CCC2(CCc3ccccc32)CC1	340 nM	–
O=C(NCCCN1CCC2(CCc3ccccc32)CC1)c1cccc(Oc2ccccc2)c1	> 1000 nM	–
COC(C(=O)NCCCN1CCC2(CCc3ccccc32)CC1)c1ccccc1 (configuration not stated)	> 1000 nM	–
O=C(NCCCN1CCC2(CCc3ccccc32)CC1)c1ccc(-c2ccc(Cl)cc2)o1	> 1000 nM	–
O=C(N[C@H]1CCCC[C@@H]1C(=O)NCCCN1CCC2(CCc3ccccc32)CC1)c1ccccc1	> 1000 nM	–
O=C(NCCCN1CCC2(CCc3ccccc32)CC1)C1(c2ccccc2)CCCC1	> 1000 nM	–
O=C(Cc1ccccc1)C(=O)NCCCN1CCC2(CCc3ccccc32)CC1	> 1000 nM	–
Cc1ccc(C(=O)/C=C/C(=O)NCCCN2CCC3(CCc4ccccc43)CC2)cc1	> 1000 nM	–
O=C(NCCCN1CCC2(CCc3ccccc32)CC1)c1ccccc1OCc1ccccc1	83 nM	IC50 [2]: > 10000 nM; IC50 [3]: 110 nM; EC50 [4]: > 10000 nM; IC50 [5]: > 10000 nM; IC50 [6]: 2300 nM
CC(=O)N/C(=C\c1ccccc1)C(=O)NCCCN1CCC2(CCc3ccccc32)CC1	> 1000 nM	–
O=C(NCCCN1CCC2(CCc3ccccc32)CC1)c1ccccc1Nc1ccccc1	230 nM	–
CC1=Cc2ccccc2C1C(=O)NCCCN1CCC2(CCc3ccccc32)CC1 (configuration not stated)	> 1000 nM	–
O=C(Cc1ccc2ccccc2c1)NCCCN1CCC2(CCc3ccccc32)CC1	> 1000 nM	–
O=C(NCCCN1CCC2(CCc3ccccc32)CC1)C(Cc1ccccc1)c1ccccc1 (configuration not stated)	> 1000 nM	–
O=C(NCCCN1CCC2(CCc3ccccc32)CC1)C1(c2ccccc2)CCCCC1	630 nM	–
O=C1CC(C(=O)NCCCN2CCC3(CCc4ccccc43)CC2)c2ccccc21 (configuration not stated)	> 1000 nM	–

SMILES	IC50 [1]	other results
O=C(NCCCN1CCC2(CCc3ccccc32)CC1)[C@H]1CCCN1Cc1ccccc1	0.22 nM	IC50 [2]: > 10000 nM; IC50 [3]: 0.12 nM; EC50 [4]: > 1000 nM; IC50 [5]: 4300 nM; IC50 [6]: 950 nM; logD [7]: 2.7
CC(Oc1ccc(Cl)cc1Cl)C(=O)NCCCN1CCC2(CCc3ccccc32)CC1 (configuration not stated)	> 1000 nM	–
O=C(NCCCN1CCC2(CC1)OCc1ccccc12)[C@H]1CCCN1Cc1ccccc1	0.27 nM	Activity [8]: 88%; IC50 [2]: > 10000 nM; IC50 [3]: 0.15 nM; EC50 [4]: > 1000 nM; Activity [9]: 4.37 nM/g; IC50 [5]: 6700 nM; IC50 [6]: 2500 nM
O=C(NCCCN1CCC2(CCc3ccccc32)CC1)C1CCc2ccccc2C1 (configuration not stated)	> 1000 nM	–
O=C(NCCCN1CCC2(CCc3ccccc32)CC1)[C@H](O)Cc1ccccc1	> 1000 nM	–
COc1ccccc1/C=C\C(=O)NCCCN1CCC2(CCc3ccccc32)CC1	> 1000 nM	–
O=C(NCCCN1CCC2(CCc3ccccc32)CC1)C1Cc2ccccc2N1c1ccccc1 (configuration not stated)	> 1000 nM	–
O=C(NCCCN1CCC2(CCc3ccccc32)CC1)c1ccccc1Oc1ccccc1	8.2 nM	IC50 [2]: > 10000 nM; IC50 [3]: 4 nM; EC50 [4]: > 10000 nM; IC50 [5]: > 10000 nM; IC50 [6]: 9600 nM
O=C(/C=C/c1c[nH]c2ccccc12)NCCCN1CCC2(CCc3ccccc32)CC1	> 1000 nM	–
O=C(NCCCN1CCC2(CCc3ccccc32)CC1)c1cccc2c1Cc1ccccc1-2	> 1000 nM	–
C[C@@H](O)[C@H](NC(=O)c1ccccc1)C(=O)NCCCN1CCC2(CCc3ccccc32)CC1	> 1000 nM	–
O=C(NCCCN1CCC2(CCc3ccccc32)CC1)C1Cc2ccccc2C1	> 1000 nM	–
O=C(NCCCN1CCC2(CCc3ccccc32)CC1)[C@@H](O)Cc1ccccc1	12 nM	IC50 [2]: > 10000 nM; IC50 [3]: 7.5 nM; EC50 [4]: > 10000 nM; IC50 [5]: > 10000 nM; IC50 [6]: 6900 nM
O=C(NCCCN1CCC2(CCc3ccccc32)CC1)[C@@H]1CCCN1C(=O)c1ccccc1	> 1000 nM	–
COc1ccc2c(c1)CC(CC(=O)NCCCN1CCC3(CCc4ccccc43)CC1)C2=O (configuration not stated)	> 1000 nM	–
O=C(NCCCN1CCC2(CCc3ccccc32)CC1)[C@H]1COCN1C(=O)OCc1ccccc1	131 nM	–
O=C(NCCCN1CCC2(CCc3ccccc32)CC1)[C@H]1COC(=O)N1Cc1ccccc1	24 nM	–
O=C(NCCCN1CCC2(CCc3ccccc32)CC1)C(O)(c1ccccc1)C1CCCCC1 (configuration not stated)	> 1000 nM	–
O=C(NCCCN1CCC2(CCc3ccccc32)CC1)C1Cc2ccccc21 (configuration not stated)	> 1000 nM	–
O=C(CSc1nc2ccccc2s1)NCCCN1CCC2(CCc3ccccc32)CC1	290 nM	–
CN(CC(=O)NCCCN1CCC2(CCc3ccccc32)CC1)C(=O)c1ccccc1	> 1000 nM	–
O=C(NCCCN1CCC2(CCc3ccccc32)CC1)C(=O)c1cnn(-c2ccccc2)c1C(F)(F)F	> 1000 nM	–
O=C(NCCCN1CCC2(CCc3ccccc32)CC1)c1ncccc1-c1ccccc1	> 1000 nM	–

SMILES	IC50 [1]	other results
CC(C)(C)C(Cc1ccccc1)C(=O)NCCCN1CCC2(CCc3ccccc32)CC1 (configuration not stated)	> 1000 nM	–
O=C(NCCCN1CCC2(CCc3ccccc32)CC1)c1ccccc1C(O)c1ccccc1 (configuration not stated)	580 nM	–
CC(Oc1ccccc1)C(=O)NCCCN1CCC2(CCc3ccccc32)CC1 (configuration not stated)	900 nM	–
O=C(NCCCN1CCC2(CCc3ccccc32)CC1)c1ccccc1Cc1ccccc1	21 nM	–
O=C(NCCCN1CCC2(CCc3ccccc32)CC1)C(=O)c1c[nH]c2ccccc12	330 nM	–
O=C(Cc1ccccc1)NCCCN1CCC2(CCc3ccccc32)CC1	> 1000 nM	–
O=C(NCCCN1CCC2(CCc3ccccc32)CC1)c1cc(=O)c2ccccc2o1	> 1000 nM	–
O=C(Cc1cccc2ccccc12)NCCCN1CCC2(CCc3ccccc32)CC1	> 1000 nM	–
O=C(NCCCN1CCC2(CCc3ccccc32)CC1)C1CC1c1ccccc1 (configuration not stated)	> 1000 nM	–
O=C(NCCCN1CCC2(CCc3ccccc32)CC1)[C@@H]1CCCN1Cc1ccccc1	47 nM	IC50 [2]: > 10000 nM; IC50 [3]: 42 nM; EC50 [4]: > 10000 nM; IC50 [5]: > 10000 nM; IC50 [6]: 7900 nM
O=C(/C=C/c1ccccc1)NCCCN1CCC2(CCc3ccccc32)CC1	540 nM	–
O=C(NCCCN1CCC2(CCc3ccccc32)CC1)c1ccccc1-c1ccccc1	10 nM	IC50 [2]: > 10000 nM; IC50 [3]: 8.3 nM; EC50 [4]: > 10000 nM; IC50 [5]: > 10000 nM; IC50 [6]: 3700 nM; logD [7]: 3.1
O=C(CCCc1ccccc1)NCCCN1CCC2(CCc3ccccc32)CC1	350 nM	–
O=C(CSc1ccccc1)NCCCN1CCC2(CCc3ccccc32)CC1	170 nM	–
O=C(N[C@H]1CCCC[C@H]1C(=O)NCCCN1CCC2(CCc3ccccc32)CC1)c1ccccc1	> 1000 nM	–
O=C(NCCCN1CCC2(CCc3ccccc32)CC1)C1CCCCC1C(=O)Nc1ccccc1 (configuration not stated)	> 1000 nM	–
CC(NC(=O)c1ccccc1)C(=O)NCCCN1CCC2(CCc3ccccc32)CC1 (configuration not stated)	> 1000 nM	–
O=C(NCCCN1CCC2(CCc3ccccc32)CC1)[C@H]1CCC(=O)N1Cc1ccccc1	50 nM	–
O=C(NCCCN1CCC2(CCc3ccccc32)CC1)c1ncccc1Oc1ccccc1	> 1000 nM	–
O=C(Cc1ccc2c(c1)OCO2)C(=O)NCCCN1CCC2(CCc3ccccc32)CC1	> 1000 nM	–
CC(C)(Oc1ccc(Cl)cc1)C(=O)NCCCN1CCC2(CCc3ccccc32)CC1	870 nM	–
O=C(CCc1c[nH]c2ccccc12)NCCCN1CCC2(CCc3ccccc32)CC1	360 nM	–
